Measured values published in ChEMBL document CHEMBL3259728, “Design, synthesis and biological evaluation of some novel substituted quinazolines as antitumor agents” (2014).

How the values were obtained:
Assay type in all cases: functional
[1] = Growth inhibition of human UACC62 cells assessed as cell growth at 10^-5 M after 48 hrs by SRB assay; conditions: UACC-62, 48 h, read-out: Activity
IGROV-1 = assay: Cytotoxicity against human IGROV1 cells after 48 hrs by SRB assay; conditions: IGROV-1, 48 h
How it was run: (§1)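 NCI 60-cell-line panel of human tumour lines from nine cancer types. Continuous 48 h exposure at five 10-fold dilutions from 10^-4 to 10^-8 M, with 5-FU as positive control. SRB protein stain read spectrophotometrically at time zero, untreated control and each concentration. GI50, TGI and LC50 were derived from the [(Ti−Tz)/(C−Tz)]×100 growth relations, and out-of-range values are given as > or < the tested limits.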

A498 = assay: Growth inhibition of human A498 cells assessed as cell growth at 10^-6 M after 48 hrs by SRB assay; conditions: A498, 48 h, read-out: Activity
How it was run: (§2)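 Five-dose NCI panel protocol. Each dose (10^-4 to 10^-8 M, 10-fold steps) was given as 48 h continuous exposure, and protein was measured by SRB staining. Percentage growth at each level is [(Ti−Tz)/(C−Tz)]×100, where Tz is time-zero absorbance and C is untreated control.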

MDA-MB-435 = assay: Growth inhibition of human MDA-MB-435 cells assessed as cell growth at 10^-7 M after 48 hrs by SRB assay; conditions: MDA-MB-435, 48 h, read-out: Activity
Malme-3M = assay: Growth inhibition of human MALME-3M cells assessed as cell growth at 10^-7 M after 48 hrs by SRB assay; conditions: read-out: Activity
MCF7 [2] = assay: Cytotoxicity against human MCF7 cells after 48 hrs by SRB assay; conditions: MCF7, 48 h; how it was run: as §1
[3] = Growth inhibition of human HCT15 cells assessed as cell growth at 10^-7 M after 48 hrs by SRB assay; conditions: HCT-15, 48 h, read-out: Activity
PC-3 = assay: Growth inhibition of human PC3 cells assessed as cell growth at 10^-8 M after 48 hrs by SRB assay; conditions: PC-3, 48 h, read-out: Activity
SK-OV-3 = assay: Growth inhibition of human SKOV3 cells assessed as cell growth at 10^-4 M after 48 hrs by SRB assay; conditions: SK-OV-3, 48 h, read-out: Activity
[4] = Growth inhibition of human SF539 cells assessed as cell growth at 10^-6 M after 48 hrs by SRB assay; conditions: SF-539, 48 h, read-out: Activity
NCI-H226 [5] = assay: Growth inhibition of human NCI-H226 cells assessed as cell growth at 10^-7 M after 48 hrs by SRB assay; conditions: NCI-H226, 48 h, read-out: Activity
DU-145 [6] = assay: Cytotoxicity against human DU145 cells after 48 hrs by SRB assay; conditions: DU-145, 48 h; how it was run: as §1
[7] = Cytotoxicity against human UACC62 cells after 48 hrs by SRB assay; conditions: UACC-62, 48 h
How it was run: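 NCI 60-cell-line panel, 48 h continuous exposure to five 10-fold dilutions from 10^-4 to 10^-8 M. SRB protein staining was read spectrophotometrically, with time-zero, untreated-control and treated absorbances. GI50, TGI and LC50 were derived from the percentage-growth formulas. Values outside the tested range are expressed as more or less than the maximum or minimum concentration.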

DU-145 [8] = assay: Growth inhibition of human DU145 cells assessed as cell growth at 10^-5 M after 48 hrs by SRB assay; conditions: DU-145, 48 h, read-out: Activity; how it was run: as §2
[9] = Growth inhibition of human UO31 cells assessed as cell growth at 10^-8 M after 48 hrs by SRB assay; conditions: UO-31, 48 h, read-out: Activity
CCRF-CEM = assay: Growth inhibition of human CCRF-CEM cells assessed as cell growth at 10^-7 M after 48 hrs by SRB assay; conditions: read-out: Activity; how it was run: as §2
NCI-H23 = assay: Growth inhibition of human NCI-H23 cells assessed as cell growth at 10^-6 M after 48 hrs by SRB assay; conditions: NCI-H23, 48 h, read-out: Activity
HOP-62 = assay: Growth inhibition of human HOP62 cells assessed as cell growth at 10^-5 M after 48 hrs by SRB assay; conditions: HOP-62, 48 h, read-out: Activity
NCI-H226 [10] = assay: Cytotoxicity against human NCI-H226 cells after 48 hrs by SRB assay; conditions: NCI-H226, 48 h; how it was run: as §1
MCF7 [11] = assay: Growth inhibition of human MCF7 cells assessed as cell growth at 10^-6 M after 48 hrs by SRB assay; conditions: MCF7, 48 h, read-out: Activity
DU-145 [12] = assay: Growth inhibition of human DU145 cells assessed as cell growth at 10^-4 M after 48 hrs by SRB assay; conditions: DU-145, 48 h, read-out: Activity; how it was run: as §2
[13] = Growth inhibition of human Hs578T cells assessed as cell growth at 10^-5 M after 48 hrs by SRB assay; conditions: Hs-578T, read-out: Activity
[14] = Growth inhibition of human OVCAR8 cells assessed as cell growth at 10^-8 M after 48 hrs by SRB assay; conditions: OVCAR-8, 48 h, read-out: Activity
SNB-19 = assay: Cytotoxicity against human SNB19 cells after 48 hrs by SRB assay; conditions: SNB-19, 48 h; how it was run: as §1
MDA-MB-468 = assay: Growth inhibition of human MDA-MB-468 cells assessed as cell growth at 10^-5 M after 48 hrs by SRB assay; conditions: MDA-MB-468, 48 h, read-out: Activity
[15] = Growth inhibition of human RXF393 cells assessed as cell growth at 10^-8 M after 48 hrs by SRB assay; conditions: RXF 393, 48 h, read-out: Activity
[16] = Growth inhibition of human MOLT4 cells assessed as cell growth at 10^-8 M after 48 hrs by SRB assay; conditions: MOLT-4, 48 h, read-out: Activity
[17] = read-out: LC50 (the source's name)
[18] = read-out: pLC50 (the source's name) (converted)

Structure (SMILES): Cc1ccc(-c2nc3ccc(Cl)cc3c(=O)n2/N=C/c2ccccc2)cc1
- growth at 10 µM [1]: 62%
- GI50 (IGROV-1; read-out: GI50): 3.69 µM
- CC50 (IGROV-1; [17]): > 100 µM
- TGI (IGROV-1; read-out: TGI): > 100 µM
- GI50 (IGROV-1; read-out: pGI50 (converted)): 3.72 µM
- CC50 (IGROV-1; [18]): > 100 µM
- TGI (IGROV-1; read-out: pTGI): > 100 µM
- growth at 1 µM (A498): 85%
- growth at 0.1 µM (MDA-MB-435): 86%
- growth at 0.1 µM (Malme-3M): 76%
- GI50 (MCF7 [2]; read-out: GI50): 26.9 µM
- CC50 (MCF7 [2]; [17]): > 100 µM
- TGI (MCF7 [2]; read-out: TGI): > 100 µM
- GI50 (MCF7 [2]; read-out: pGI50 (converted)): 26.9 µM
- CC50 (MCF7 [2]; [18]): > 100 µM
- TGI (MCF7 [2]; read-out: pTGI): > 100 µM
- growth at 0.1 µM [3]: 92%
- growth at 0.01 µM (PC-3): 92%
- growth at 100 µM (SK-OV-3): -37%
- growth at 1 µM [4]: 94%
- growth at 0.1 µM (NCI-H226 [5]): 82%
- GI50 (DU-145 [6]; read-out: GI50): 58.4 µM
- CC50 (DU-145 [6]; [17]): > 100 µM
- TGI (DU-145 [6]; read-out: TGI): > 100 µM
- GI50 (DU-145 [6]; read-out: pGI50 (converted)): 58.9 µM
- CC50 (DU-145 [6]; [18]): > 100 µM
- TGI (DU-145 [6]; read-out: pTGI): > 100 µM
- GI50 ([7]; read-out: GI50): 25.8 µM
- CC50 [7, 17]: > 100 µM
- TGI ([7]; read-out: TGI): > 100 µM
- GI50 ([7]; read-out: pGI50 (converted)): 25.7 µM
- CC50 [7, 18]: > 100 µM
- TGI ([7]; read-out: pTGI): > 100 µM
- growth at 10 µM (DU-145 [8]): 55%
- growth at 0.01 µM [9]: 77%
- growth at 0.1 µM (CCRF-CEM): 97%
- growth at 1 µM (NCI-H23): 87%
- growth at 10 µM (HOP-62): 36%
- GI50 (NCI-H226 [10]; read-out: GI50): 5.14 µM
- CC50 (NCI-H226 [10]; [17]): > 100 µM
- TGI (NCI-H226 [10]; read-out: TGI): > 100 µM
- GI50 (NCI-H226 [10]; read-out: pGI50 (converted)): 5.13 µM
- CC50 (NCI-H226 [10]; [18]): > 100 µM
- TGI (NCI-H226 [10]; read-out: pTGI): > 100 µM
- growth at 1 µM (MCF7 [11]): 86%
- growth at 100 µM (DU-145 [12]): 49%
- growth at 10 µM [13]: 3%
- growth at 0.01 µM [14]: 101%
- GI50 (SNB-19; read-out: GI50): 5 µM
- CC50 (SNB-19; [17]): > 100 µM
- TGI (SNB-19; read-out: TGI): > 100 µM
- GI50 (SNB-19; read-out: pGI50 (converted)): 5.01 µM
- CC50 (SNB-19; [18]): > 100 µM
- TGI (SNB-19; read-out: pTGI): > 100 µM
- growth at 10 µM (MDA-MB-468): 65%
- growth at 0.01 µM [15]: 97%
- growth at 0.01 µM [16]: 103%
